In ChEMBL document CHEMBL1138253, “Cytotoxic and apoptotic activities of novel amino analogues of boswellic acids” (2007):

How the values were obtained:
Format in all cases: functional
MCF7 = test: Cytotoxicity against human MCF7 cells at 10 uM after 48 hrs; conditions: MCF7, 48 h
In short: (§1)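 SRB growth assay. DMSO stock (1 × 10^-2 M) diluted in RPMI-1640 (2 mM glutamine, pH 7.4, 10% FCS, antibiotics). Trypsinized subconfluent cells with >97% viability (trypan blue) seeded at 10^5 cells/ml and grown 24 h, then exposed to compound 48 h at 37 °C, 5% CO2. Fixed with TCA at 4 °C for 1 h, stained with 0.4% SRB, solubilized in 0.01 M Tris pH 10.4, OD read at 540 nm. Run in triplicate; mean of three experiments.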

DU-145 = test: Cytotoxicity against human DU145 cells at 10 uM after 48 hrs; conditions: DU-145, 48 h; in short: as §1
SW-620 = test: Cytotoxicity against human SW620 cells at 10 uM after 48 hrs; conditions: SW-620, 48 h; in short: as §1
[1] = Cytotoxicity against human 502713 cells at 10 uM after 48 hrs; conditions: Homo sapiens, 502713, 48 h; in short: as §1
HT-29 = test: Cytotoxicity against human HT29 cells at 10 uM after 48 hrs; conditions: HT-29, 48 h; in short: as §1

SMILES | inhibition at 10 µM (MCF7) | inhibition at 10 µM (DU-145) | inhibition at 10 µM (SW-620) | inhibition at 10 µM [1] | inhibition at 10 µM (HT-29)
CCC(=O)N[C@@]1(C)[C@@H](OC(=O)CC)CC[C@@]2(C)[C@H]1CC[C@]1(C)[C@@H]2CC=C2[C@@H]3[C@@H](C)[C@H](C)CC[C@]3(C)CC[C@]21C | 0% | 11% | 13% | 0% | 24%
CO[C@@]12[C@H](COC(N)=O)C3=C(C(=O)C(C)=C(N)C3=O)N1C[C@@H]1N[C@@H]12 [MITOMYCIN] | 78% | 56% | 67% | 84% | 63%
CC(=O)O[C@@H]1CC[C@@]2(C)[C@@H](CC[C@]3(C)[C@@H]2C(=O)C=C2[C@@H]4[C@@H](C)[C@H](C)CC[C@]4(C)CC[C@]23C)[C@@]1(C)N=C=O | 10% | 0% | 0% | 2% | 0%
CC(=O)O[C@H]1CC[C@@]2(C)[C@@H](CC[C@]3(C)[C@@H]2C(=O)C=C2[C@@H]4[C@@H](C)[C@H](C)CC[C@]4(C)CC[C@]23C)[C@@]1(C)N=C=O | 9% | 0% | 20% | 0% | 5%
COC(=O)[C@@]1(C)C(=O)CC[C@]2(C)[C@H]3C(=O)C=C4[C@@H]5[C@@H](C)[C@H](C)CC[C@]5(C)CC[C@@]4(C)[C@]3(C)CC[C@@H]12 | 3% | 13% | 2% | 20% | 5%
CCCC(=O)N[C@]1(C)[C@@H]2CC[C@]3(C)[C@H](CC=C4[C@@H]5[C@@H](C)[C@H](C)CC[C@]5(C)CC[C@]43C)[C@@]2(C)CC[C@H]1OC(=O)CCC | 0% | 0% | 0% | 7% | 0%
CC(=O)O[C@@H]1CC[C@@]2(C)[C@@H](CC[C@]3(C)[C@@H]2CC=C2[C@@H]4[C@@H](C)[C@H](C)CC[C@]4(C)CC[C@]23C)[C@@]1(C)N=C=O | 30% | 0% | 0% | 0% | 22%
C[C@H]1[C@H](C)CC[C@]2(C)CC[C@]3(C)C(=CC[C@@H]4[C@@]5(C)CC[C@H](O)[C@](C)(C(=O)O)[C@@H]5CC[C@]43C)[C@H]12 | 18% | 1% | 15% | 18% | 11%
CCC(=O)N[C@]1(C)[C@@H]2CC[C@]3(C)[C@H](C(=O)C=C4[C@@H]5[C@@H](C)[C@H](C)CC[C@]5(C)CC[C@]43C)[C@@]2(C)CC[C@H]1OC(=O)CC | 4% | 0% | 0% | 24% | 0%
CCCC(=O)N[C@]1(C)[C@@H]2CC[C@]3(C)[C@H](C(=O)C=C4[C@@H]5[C@@H](C)[C@H](C)CC[C@]5(C)CC[C@]43C)[C@@]2(C)CC[C@H]1OC(=O)CCC | 0% | 0% | 0% | 12% | 0%
CC(=O)O[C@H]1CC[C@@]2(C)[C@@H](CC[C@]3(C)[C@@H]2CC=C2[C@@H]4[C@@H](C)[C@H](C)CC[C@]4(C)CC[C@]23C)[C@@]1(C)N=C=O | 50% | 18% | 6% | 3% | 2%
COC(=O)[C@@]1(C)C(=O)CC[C@]2(C)[C@H]3CC=C4[C@@H]5[C@@H](C)[C@H](C)CC[C@]5(C)CC[C@@]4(C)[C@]3(C)CC[C@@H]12 | 0% | 12% | 3% | 27% | 12%
CC(=O)N[C@@]1(C)[C@@H](OC(C)=O)CC[C@@]2(C)[C@H]1CC[C@]1(C)[C@@H]2CC=C2[C@@H]3[C@@H](C)[C@H](C)CC[C@]3(C)CC[C@]21C | 2% | 6% | 43% | 0% | 27%
CC(=O)O[C@H]1CC[C@@]2(C)[C@@H](CC[C@]3(C)[C@@H]2C(=O)C=C2[C@@H]4[C@@H](C)[C@H](C)CC[C@]4(C)CC[C@]23C)[C@@]1(C)C(=O)O | 21% | 0% | 0% | 23% | 19%
C[C@H]1[C@H](C)CC[C@]2(C)CC[C@]3(C)C(=CC[C@@H]4[C@@]5(C)CC[C@@H](O)[C@](C)(C(=O)O)[C@@H]5CC[C@]43C)[C@H]12 [BOSWELLIC ACID] | 18% | 0% | 2% | 24% | 15%
CC(=O)O[C@H]1C(=O)[C@@]2(C)[C@H]([C@H](OC(=O)c3ccccc3)[C@]3(O)C[C@H](OC(=O)[C@H](O)[C@@H](NC(=O)c4ccccc4)c4ccccc4)C(C)=C1C3(C)C)[C@]1(OC(C)=O)CO[C@@H]1C[C@@H]2O [PACLITAXEL] | 46% | 53% | 41% | 26% | 76%
CCC(=O)N[C@]1(C)[C@@H]2CC[C@]3(C)[C@H](CC=C4[C@@H]5[C@@H](C)[C@H](C)CC[C@]5(C)CC[C@]43C)[C@@]2(C)CC[C@H]1OC(=O)CC | 35% | 8% | 0% | 9% | 0%
CC(=O)N[C@]1(C)[C@@H]2CC[C@]3(C)[C@H](C(=O)C=C4[C@@H]5[C@@H](C)[C@H](C)CC[C@]5(C)CC[C@]43C)[C@@]2(C)CC[C@H]1OC(C)=O | 62% | 9% | 0% | 20% | 0%
C[C@H]1[C@H](C)CC[C@]2(C)CC[C@]3(C)C(=CC(=O)[C@@H]4[C@@]5(C)CC[C@H](O)[C@](C)(N)[C@@H]5CC[C@]43C)[C@H]12 | 17% | 0% | 7% | 0% | 0%
CC(=O)O[C@@H]1CC[C@@]2(C)[C@@H](CC[C@]3(C)[C@@H]2CC=C2[C@@H]4[C@@H](C)[C@H](C)CC[C@]4(C)CC[C@]23C)[C@@]1(C)C(=O)O | 0% | 0% | 5% | 20% | 36%
C[C@H]1[C@H](C)CC[C@]2(C)CC[C@]3(C)C(=CC(=O)[C@@H]4[C@@]5(C)CC[C@H](O)[C@](C)(C(=O)O)[C@@H]5CC[C@]43C)[C@H]12 | 16% | 3% | 1% | 27% | 0%
CC(=O)N[C@]1(C)[C@@H]2CC[C@]3(C)[C@H](CC=C4[C@@H]5[C@@H](C)[C@H](C)CC[C@]5(C)CC[C@]43C)[C@@]2(C)CC[C@H]1OC(C)=O | 57% | 8% | 0% | 7% | 0%
CC(=O)O[C@@H]1CC[C@@]2(C)[C@@H](CC[C@]3(C)[C@@H]2C(=O)C=C2[C@@H]4[C@@H](C)[C@H](C)CC[C@]4(C)CC[C@]23C)[C@@]1(C)C(=O)O [AKBA] | 12% | 10% | 2% | 8% | 24%
COC(=O)[C@@]1(C)[C@H](O)CC[C@@]2(C)[C@H]1CC[C@]1(C)[C@@H]2CC=C2[C@@H]3[C@@H](C)[C@H](C)CC[C@]3(C)CC[C@]21C | 1% | 13% | 0% | 23% | 0%
C[C@H]1[C@H](C)CC[C@]2(C)CC[C@]3(C)C(=CC(=O)[C@@H]4[C@@]5(C)CC[C@@H](O)[C@](C)(C(=O)O)[C@@H]5CC[C@]43C)[C@H]12 [11-KETO BOSWELLIC ACID] | 0% | 0% | 7% | 0% | 7%
C[C@H]1[C@H](C)CC[C@]2(C)CC[C@]3(C)C(=CC[C@@H]4[C@@]5(C)CC[C@H](O)[C@](C)(N)[C@@H]5CC[C@]43C)[C@H]12 | 0% | 16% | 63% | 23% | 51%
COC(=O)[C@]1(C)[C@@H]2CC[C@]3(C)[C@H](CC=C4[C@@H]5[C@@H](C)[C@H](C)CC[C@]5(C)CC[C@]43C)[C@@]2(C)CC[C@@H]1O | 0% | 0% | 12% | 9% | 0%
COC(=O)[C@@]1(C)[C@H](O)CC[C@@]2(C)[C@H]1CC[C@]1(C)[C@@H]2C(=O)C=C2[C@@H]3[C@@H](C)[C@H](C)CC[C@]3(C)CC[C@]21C | 0% | 12% | 1% | 19% | 0%
